High-throughput results from PubChem BioAssay.
Shown are actives, neighbours in structure and some others; about 4.1% of the full set was active somewhere.
MrgX1 antagonist: human MrgX1 receptor antagonism, primary screen; Q96LB2; MRGX1-HEK293 calcium flux, Fluo-4, BAM8-22 antagonism; hits give low values; B-score at 10 µM; 310,000 compounds, 1.3% hits; AID 588676;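 active = calcium-response B-score plate-corrected more than 3 library SD below zero, starting fluorescence within 5 deviations, no agonist response on first addition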;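 note: peak minus trough fluorescence over baseline after final BAM8-22 challenge near maximal dose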
MrgX1 allo act: human MrgX1 positive allosteric modulation, primary screen. Q96LB2. MrgX1-HEK293, Fluo-4 calcium flux, FDSS; hits give high values. B-score at 10 µM. 310,000 compounds, 0.63% hits;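 active = plate-corrected calcium response at least 3 library SD above typical, normal starting fluorescence, not activating the receptor alone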;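 note: compound read alongside a low EC10 to EC30 dose of BAM8-22 agonist; peak minus trough fluorescence over baseline measured at the second addition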
RGS4 pot: potentiators or activators of RGS4 | HEK293 M3R/inducible RGS4, carbachol calcium flux Fluo4; hits give low values | B-score at 10 µM | 310,000 compounds, 0.92% hits;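 active = B-score of the integrated calcium signal more than 4 SD below the library mean, with starting fluorescence not abnormally high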;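 note: negative B-score means reduced calcium response which marks RGS4 activation or potentiation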
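System: HEK293 FlpIn-TREx cells, stable M3R, doxycycline-inducible RGS4. Timing: overnight RGS4 induction, 30 min dye load 37 °C, 20 min compound RT. Also added: carbachol, ECmax concentration. Measured by: Fluo4 fluorescence kinetic imaging of calcium. Evaluation: integrated calcium ratio converted to B score.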
RGS4 inh: human RGS4 inhibition | P49798 | HEK293 M3R/RGS4 inducible, Fluo-4 calcium flux; hits give high values; triggered by carbachol at its EC20 | B-score at 10 µM | 310,000 compounds, 0.45% hits | AID 463165;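 active = B-score, a plate-corrected calcium signal, over three deviations above library mean, with baseline fluorescence within five deviations of library mean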;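 note: RGS4 expression induced by doxycycline in cells with stable M3 receptor; B-score is computed from the integrated fluorescence ratio over baseline after carbachol; higher B-score means a larger calcium signal and so more RGS4 inhibition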
Target sequence (P49798 whole entry, looked up): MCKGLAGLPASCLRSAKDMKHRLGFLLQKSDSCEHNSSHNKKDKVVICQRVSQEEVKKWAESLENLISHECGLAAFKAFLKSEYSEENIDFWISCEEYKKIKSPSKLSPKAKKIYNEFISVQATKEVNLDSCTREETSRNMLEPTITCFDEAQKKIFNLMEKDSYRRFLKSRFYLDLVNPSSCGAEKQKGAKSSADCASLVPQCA
MrgX1 ag: activates human MrgX1 receptor signaling. MrgX1-HEK293 cells, Fluo-4 calcium fluorescence, agonist mode; hits give high values. Q96LB2. B-score at 10 µM. 310,000 compounds, 0.44% hits;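 active = calcium response B-score plate-corrected fluorescence ratio at least 3 library SD, with starting fluorescence B-score inside 5 SD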
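Test system: HEK293 cells stably expressing human MrgX1 receptor; Input: fifteen thousand cells per well; Dosing: compound delivered in addition one of three; Schedule: overnight seeding, then 1 h dark dye loading; Technique: Fluo-4 NW calcium fluorescence; Measure: B-scored fluorescence response ratio; Controls: positive and negative controls per plate.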
Kir21 inh: blocks the mouse Kir2.1 inward-rectifier potassium channel; HEK293-Kir2.1, FluxOR thallium flux fluorescence; hits give low values; B-score at 10 µM; 310,000 compounds, 0.85% hits; AID 1672;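 active = fluorescence ratio B-score at or below minus 3 SD of library scores, with starting-brightness B-score within 2 SD, cut at about -4.2 in these data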;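 note: channel flux triggered by added potassium and thallium sulfate stimulus; B-score of peak minus minimum fluorescence over baseline after thallium stimulus; more negative B-score means stronger Kir2.1 block with less thallium influx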
Target sequence (P35561 whole entry, looked up): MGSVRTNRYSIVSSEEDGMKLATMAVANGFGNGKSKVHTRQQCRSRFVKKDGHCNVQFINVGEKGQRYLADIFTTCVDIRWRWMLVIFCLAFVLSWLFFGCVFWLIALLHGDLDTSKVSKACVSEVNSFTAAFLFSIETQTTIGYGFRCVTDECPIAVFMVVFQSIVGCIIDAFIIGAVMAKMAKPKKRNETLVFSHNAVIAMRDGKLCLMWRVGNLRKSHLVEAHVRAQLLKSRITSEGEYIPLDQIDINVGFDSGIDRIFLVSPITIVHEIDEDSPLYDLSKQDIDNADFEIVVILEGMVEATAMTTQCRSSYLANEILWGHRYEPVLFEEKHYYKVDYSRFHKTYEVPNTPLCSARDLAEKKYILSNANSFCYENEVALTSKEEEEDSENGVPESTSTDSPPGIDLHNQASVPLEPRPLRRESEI
RGS4 inh valid: validation of RGS4 inhibitors; shares compounds with RGS4 inh; HEK293 M3R/RGS4, carbachol calcium Fluo-4 fluorescence; carbachol added at its EC20; 0 = buffer wells, 100 = carbachol control; calcium response, % at 10 µM; 1,700 compounds, 65% hits;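 active = duplicate-averaged calcium response above the buffer-only control mean plus 5 SD of those controls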;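 note: integrated fluorescence ratio F max minus min over baseline F0; higher response in RGS4-induced cells means RGS4 inhibition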
RGS4 uninduced: checks RGS4 inhibitor effects in non-induced HEK293 M3R cells | shares compounds with RGS4 inh | carbachol calcium Fluo-4; submaximal (EC20) carbachol stimulus; buffer wells 0%, carbachol control wells 100% | activity (percent), % at 10 µM | 1,900 compounds, 20% hits; call rule not given here;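 note: RGS4 induction absent so cells express M3R without RGS4; higher means more calcium signal and flags a non-specific hit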
RGS4 inh ctr2: second RGS4 inhibitor counter-screen in uninduced cells lacking carbachol; calcium response (agonist-mode artifact), % at 10 µM; shares compounds with RGS4 inh; 1,900 compounds, 22% hits; HEK293 M3R/RGS4 non-induced, Fluo-4 calcium, no carbachol; normalised: buffer wells 0%, carbachol wells 100%;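 active = duplicate-averaged calcium rise in uninduced cells above buffer wells' mean plus 5 SD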
An asterisk follows results filed as active; i = inactive; x = no result given.

SMILES | MrgX1 antagonist | MrgX1 allo act | RGS4 pot | RGS4 inh | MrgX1 ag | Kir21 inh | RGS4 inh valid | RGS4 uninduced | RGS4 inh ctr2
Cc1nc(SCC(=O)Nc2ccccc2C(F)(F)F)c(C#N)c(C)c1CC(=O)c1ccc(Br)cc1 | i | i | i | i | i | 0.1 | x | x | x
COc1ccc(/C=C2/C(=O)N(c3ccccc3)N=C2C)cc1OC | i | i | i | i | i | 0 | i | i | i
Cn1cccc1C(=O)OCC(=O)N1c2ccccc2NC(=O)C1(C)C | i | i | i | 5.2* | i | -0.53 | 6.5%* | i | i
Cc1ccc(NC(=O)CN(C)C(=O)Cn2ccsc2=N)cc1 | i | i | i | i | i | -0.53 | x | x | x
CC1CCN(S(=O)(=O)N2CCC(C(=O)NCCC3=CCCCC3)CC2)CC1 | i | i | i | i | i | 0.25 | x | x | x
CCN1C(=O)/C(=C\c2ccncc2)SC1=Nc1ccc(C)c(C)c1 | i | i | i | 8.2* | i | -0.17 | 30%* | i | i
COc1ccc(CCN2C(=NC(=O)CC(C)C)SC3CS(=O)(=O)CC32)cc1 (stereo unspecified) | i | i | i | i | i | 0.82 | x | x | x
Cc1cc(Cl)ccc1N(CC(=O)N=Nc1c(O)[nH]c2ccccc12)S(C)(=O)=O | i | i | i | 4.9* | i | -0.04 | 5.5%* | i | i
N#Cc1c(-c2ccccc2)c(-c2ccccc2)nn(CC(=O)NNC(=O)Nc2ccc(Cl)c(Cl)c2)c1=O | i | i | i | 6.5* | i | 0.59 | 28%* | i | i
COc1ccc(-c2c(-c3ccc(OCC(=O)NN)cc3O)n[nH]c2C(F)(F)F)cc1 | i | i | i | 12* | i | 0.82 | 28%* | 29%* | i
Cc1ccc(S(=O)(=O)N2CCCOC2CNC(=O)C(=O)NC2CCCCC2)cc1 (stereo unspecified) | i | i | i | i | i | -0.05 | i | i | i
COc1ccc(C(=O)NC(C)c2ccc(-n3ccnc3)cc2)c(OC)c1OC (stereo unspecified) | i | i | i | i | i | -0.5 | x | x | x
CC(=O)COc1cc(C)cc2oc(=O)cc(-c3ccccc3)c12 | i | i | i | i | i | 0.34 | x | x | x
CCc1nnc(NC(=O)CSc2nnc(Cc3ccccc3)n2Cc2ccccc2)s1 | i | i | i | i | i | 1.1 | x | x | x
COc1ccccc1/C=C/C(=O)NC(=S)N(C)C1CCCCC1 | i | i | i | i | i | -0.03 | x | x | x
COC(=O)c1ccc(COc2ccccc2/C=C(\C#N)C(=O)Nc2ccc(C)cc2C)cc1 | i | i | i | i | i | -0.17 | i | i | i
CC1(C)Cc2c(C#N)c(N3CCCC3)nc(-c3ccco3)c2CO1 | i | i | i | 8.5* | i | 0.39 | 6.0%* | i | 13%*
O=S(=O)(/N=C(\Sc1ccc(Cl)cc1)c1ccccc1)c1ccccc1 | i | i | i | i | i | -2.1 | i | i | 18%*
COc1ccc(S(=O)(=O)N2CCN(c3ccc4nnc(-c5ccc(F)cc5)n4n3)CC2)cc1 | i | i | i | i | i | 0.03 | x | 32%* | i
Cc1ccc(NC(=O)CN(C)C(=O)Cn2cc(C(F)(F)F)cc(Cl)c2=O)cc1 | i | i | i | 5.5* | i | 0.02 | i | i | i
CCCOc1ccc2c(CC)cc(=O)oc2c1C | i | i | i | i | i | -0.06 | x | x | x
Cn1ncc(Cl)c1C(=O)Nc1ccncc1 | i | i | i | i | i | -0.71 | x | x | x
COc1cc(-c2noc(C)c2/C=C/c2ccc(C(=O)O)cc2)cc(OC)c1OC | i | i | i | i | i | -1.7 | x | x | x
O=C(/C=C/NNC(=O)c1ccccc1)c1ccc(Br)cc1 | i | i | i | i | i | -0.28 | x | x | x
Cc1ccc(C(C)C)c(OCCCCCN2CCOCC2)c1 | i | i | i | i | i | -2 | x | x | x
SMILES | MrgX1 antagonist | MrgX1 allo act | RGS4 pot | RGS4 inh | MrgX1 ag | Kir21 inh | RGS4 inh valid | RGS4 uninduced | RGS4 inh ctr2
O=Cc1ccc(OCC(=O)Nc2ccccc2-c2ccccc2)cc1 | i | i | i | i | i | -0.98 | x | x | x
Cc1ccc(N=c2oc3cc(O)ccc3cc2C(N)=O)cc1 | i | i | i | i | i | 1.1 | x | i | i
C[n+]1cnc(-c2ccccc2)cc1-c1ccccc1 | i | i | i | i | i | 0.66 | x | x | x
NC(=O)CC(NC(=O)Cc1ccc(Br)cc1)c1ccc(NC2CCC2)c([N+](=O)[O-])c1 (stereo unspecified) | i | i | i | i | i | -1.2 | x | i | i
Cc1[nH]n(-c2c(Cl)cc(Cl)cc2Cl)c(=O)c1C=Nc1ccc(S(=O)(=O)N2CCOCC2)cc1 | i | i | i | i | i | -0.01 | i | i | i
O=C(Nc1ccc(Br)cc1)c1cccc(S(=O)(=O)Nc2cnc3ccccc3c2)c1 | i | i | i | 5.9* | i | 2.4 | 16%* | i | i
N#CC1=C(N)n2c(s/c(=C\c3ccco3)c2=O)=C(C#N)C1c1ccco1 (stereo unspecified) | i | i | i | i | i | -0.55 | x | x | x
COc1ccc(/C=C\C(=O)c2c(O)ccc3c(C)cc(=O)oc23)cc1 | i | i | i | i | i | -0.82 | x | i | i
COc1cc2c(cc1OC)CN(Cc1cccs1)CC2 | i | i | i | i | i | 1.7 | x | x | x
NCCOc1ccc(C23CC4CC(CC(C4)C2)C3)cc1 | i | i | i | 11* | i | -4.7* | 20%* | i | 72%*
CC(C)(C)NC(=O)COC(=O)c1ccc(F)cc1Cl | i | i | i | i | i | 1.9 | x | x | x
O=c1[nH]c2ccc(Br)cc2c(-c2ccccc2)c1CN1CCOCC1 | i | i | i | 7.5* | i | -2.7 | 19%* | 48%* | i
COc1ccccc1/C=C/C=N/n1c(-c2cc(C)[nH]n2)n[nH]c1=S | i | i | i | i | i | 0.38 | x | i | i
